Data on 1 compound can be found in ChEMBL document CHEMBL2390921, “A novel benzazepinone sodium channel blocker with oral efficacy in a rat model of neuropathic pain” (Bioorg Med Chem Lett, 2013).

Data set [1] deals with T1, Sodium channel protein type 5 subunit alpha (Homo sapiens, UniProt Q14524). Kind of data set: Binding affinity to resting state of human NaV1.5 channel by whole-cell patch clamp assay. The note with it: read-out: K.
The target in data set [2] is T2, Prostaglandin E2 receptor EP1 subtype (Homo sapiens) (UniProt P34995).
T2 sequence (whole entry): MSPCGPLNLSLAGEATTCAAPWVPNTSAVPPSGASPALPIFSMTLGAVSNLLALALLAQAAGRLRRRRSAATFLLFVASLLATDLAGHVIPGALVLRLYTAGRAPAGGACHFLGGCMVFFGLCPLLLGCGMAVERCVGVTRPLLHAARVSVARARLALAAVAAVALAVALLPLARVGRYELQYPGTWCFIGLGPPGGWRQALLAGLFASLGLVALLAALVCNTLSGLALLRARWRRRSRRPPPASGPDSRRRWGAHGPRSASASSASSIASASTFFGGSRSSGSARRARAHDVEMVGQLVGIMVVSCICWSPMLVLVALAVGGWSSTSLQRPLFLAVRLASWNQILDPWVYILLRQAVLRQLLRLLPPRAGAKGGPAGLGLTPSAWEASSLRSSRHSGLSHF
The data set is described as follows: Binding affinity to prostaglandin receptor EP1 (unknown origin) at 25 uM relative to control.

Data set [3] has as its system Rattus norvegicus. Kind of data set: Analgesic activity in rat spinal nerve ligation neuropathic pain model assessed as reversal of allodynia at 30 mg/kg, po measured at 24 hrs relative to control. The data set is classed as functional. A digest of the protocol:
(§1)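 Rat spinal nerve ligation model. Seven days after surgery, rats received a single oral dose (3, 10 or 30 mg/kg) of test agent or vehicle. Tactile allodynia was scored at 2, 4, 8 and 24 h post-dose with calibrated von Frey filaments using an up-down paradigm. Threshold is the force giving a 50% withdrawal rate. %MPE = (post-compound − post-SNL)/(pre-SNL − post-SNL) × 100, where 100% is full reversal.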

The target of data set [4] is T1, Sodium channel protein type 5 subunit alpha. The data set is described as follows: Binding affinity to inactivated state of human NaV1.5 channel by whole-cell patch clamp assay. The note with it: read-out: K.
The target of data set [5] is Sodium channel protein type 10 subunit alpha (Homo sapiens) (UniProt Q9Y5Y9). The data set is described as follows: Binding affinity to inactivated state of NaV1.8 channel (unknown origin) by whole-cell patch clamp assay. A digest of the protocol: (§2)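 Manual whole-cell voltage clamp measuring block of resting and inactivated channel states at room temperature. Data acquired at 50 kHz, filtered at 10 kHz. Bath: 40 mM NaCl, 120 mM NMDG-Cl, 1 mM KCl, 2.7 mM CaCl2, 0.5 mM MgCl2, 10 mM NMDG-HEPES, pH 7.4.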

The target in data set [6] is T3, Sodium channel protein type 9 subunit alpha (Homo sapiens, UniProt Q15858). The data set is described as follows: Binding affinity to inactivated state of human NaV1.7 channel assessed as inhibition of current evoked by 6 ms depolarizations to 0 mV from holding potential -70 mV at 3 uM by whole-cell patch clamp assay relative to vehicle-treated control.
Target sequence in this assay (Q15858 whole entry, looked up): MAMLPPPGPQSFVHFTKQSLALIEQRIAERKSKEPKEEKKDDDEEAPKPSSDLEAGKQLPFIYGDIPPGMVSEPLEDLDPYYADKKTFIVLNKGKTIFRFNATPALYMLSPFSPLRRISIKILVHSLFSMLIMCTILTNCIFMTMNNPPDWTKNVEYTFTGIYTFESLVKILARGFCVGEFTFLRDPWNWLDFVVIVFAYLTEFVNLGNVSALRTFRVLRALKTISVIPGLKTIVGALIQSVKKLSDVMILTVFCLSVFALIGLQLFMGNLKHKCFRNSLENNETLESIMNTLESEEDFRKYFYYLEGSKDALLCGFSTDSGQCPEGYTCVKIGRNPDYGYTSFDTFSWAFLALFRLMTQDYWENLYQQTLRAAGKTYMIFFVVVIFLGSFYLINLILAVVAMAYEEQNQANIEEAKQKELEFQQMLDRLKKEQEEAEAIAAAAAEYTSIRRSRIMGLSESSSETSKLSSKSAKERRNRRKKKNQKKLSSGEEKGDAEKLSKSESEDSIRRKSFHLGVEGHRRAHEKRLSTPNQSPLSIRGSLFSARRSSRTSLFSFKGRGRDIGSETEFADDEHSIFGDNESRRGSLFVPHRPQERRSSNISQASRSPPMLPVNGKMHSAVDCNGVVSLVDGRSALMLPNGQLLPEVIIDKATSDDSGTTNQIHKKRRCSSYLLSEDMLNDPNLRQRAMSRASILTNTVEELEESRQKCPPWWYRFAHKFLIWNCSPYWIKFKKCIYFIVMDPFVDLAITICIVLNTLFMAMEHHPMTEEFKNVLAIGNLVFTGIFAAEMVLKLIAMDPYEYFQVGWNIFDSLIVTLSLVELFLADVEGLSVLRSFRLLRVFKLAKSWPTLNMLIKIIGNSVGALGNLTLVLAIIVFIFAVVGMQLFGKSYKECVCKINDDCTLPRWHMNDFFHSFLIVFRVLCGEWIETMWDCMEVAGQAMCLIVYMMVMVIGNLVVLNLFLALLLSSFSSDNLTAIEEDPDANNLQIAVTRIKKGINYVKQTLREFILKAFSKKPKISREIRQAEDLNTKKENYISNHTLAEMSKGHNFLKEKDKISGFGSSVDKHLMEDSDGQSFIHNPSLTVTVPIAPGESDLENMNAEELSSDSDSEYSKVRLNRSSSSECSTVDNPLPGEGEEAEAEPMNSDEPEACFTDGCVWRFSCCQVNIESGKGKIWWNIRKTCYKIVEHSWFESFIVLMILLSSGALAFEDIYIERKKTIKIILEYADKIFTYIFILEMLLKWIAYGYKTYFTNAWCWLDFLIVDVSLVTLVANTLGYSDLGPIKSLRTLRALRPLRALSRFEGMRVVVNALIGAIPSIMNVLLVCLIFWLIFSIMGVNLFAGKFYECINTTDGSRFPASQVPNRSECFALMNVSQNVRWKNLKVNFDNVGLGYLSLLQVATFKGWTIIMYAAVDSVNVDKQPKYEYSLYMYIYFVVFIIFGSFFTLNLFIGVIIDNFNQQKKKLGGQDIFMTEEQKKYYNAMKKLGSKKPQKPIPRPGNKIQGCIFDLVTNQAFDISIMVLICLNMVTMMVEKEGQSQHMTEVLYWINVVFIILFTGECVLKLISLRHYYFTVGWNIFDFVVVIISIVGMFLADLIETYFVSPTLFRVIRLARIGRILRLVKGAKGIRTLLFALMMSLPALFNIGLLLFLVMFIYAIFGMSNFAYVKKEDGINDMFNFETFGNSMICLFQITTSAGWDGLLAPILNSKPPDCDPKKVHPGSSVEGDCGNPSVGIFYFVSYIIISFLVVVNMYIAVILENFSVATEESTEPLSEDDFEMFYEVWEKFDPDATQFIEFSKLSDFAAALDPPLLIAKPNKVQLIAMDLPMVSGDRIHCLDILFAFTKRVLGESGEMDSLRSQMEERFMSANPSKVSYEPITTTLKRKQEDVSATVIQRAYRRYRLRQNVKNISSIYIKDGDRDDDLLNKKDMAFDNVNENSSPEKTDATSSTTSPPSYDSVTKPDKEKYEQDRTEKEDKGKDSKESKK
Data set [7] relates to Rattus norvegicus. Kind of data set: Dose normalized AUC in Sprague-Dawley rat at 3 mg/kg, po. The data set is classed as ADME, organism-based. More on the design: dose 3 mg/kg, route oral. Conditions: in vivo. A digest of the protocol: (§3)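 Fasted male Sprague–Dawley rats (n = 3 per route) were dosed with 1.5 mg/mL solutions in PEG300/water or DMSO/PEG300/water, either 1.0 mg/kg iv via femoral-vein cannula or 3.0 mg/kg by oral gavage. Blood was sampled at 5 min (iv only), 15 and 30 min, and 1, 2, 4, 6 and 8 h. Plasma levels were measured by LC–MS/MS after acetonitrile protein precipitation.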

The test system of data set [8] is Rattus norvegicus. Kind of data set: Analgesic activity in po dosed rat spinal nerve ligation neuropathic pain model assessed as reversal of allodynia measured after 4 hrs. It is filed as functional, organism-based. A digest of the protocol:
as §1

The nature of data set [9]: Plasma clearance in Sprague-Dawley rat at 3 mg/kg, po and 1 mg/kg, iv. The data set is classed as ADME, organism-based. A digest of the protocol: as §3
In data set [10] the target is T4, B1 bradykinin receptor (Homo sapiens) (UniProt P46663).
T4 sequence (whole entry): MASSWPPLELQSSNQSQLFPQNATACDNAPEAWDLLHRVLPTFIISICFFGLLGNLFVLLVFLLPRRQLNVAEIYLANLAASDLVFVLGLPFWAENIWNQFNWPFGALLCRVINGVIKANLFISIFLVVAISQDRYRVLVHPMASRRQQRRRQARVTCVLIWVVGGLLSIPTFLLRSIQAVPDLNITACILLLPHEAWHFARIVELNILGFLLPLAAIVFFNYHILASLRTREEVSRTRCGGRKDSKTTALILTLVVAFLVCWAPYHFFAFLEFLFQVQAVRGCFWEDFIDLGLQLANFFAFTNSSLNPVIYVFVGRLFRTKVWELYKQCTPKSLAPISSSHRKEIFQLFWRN
The data set is described as follows: Binding affinity to BK1 receptor (unknown origin) at 25 uM relative to control.

The target in data set [11] is Prostaglandin G/H synthase 1 (Homo sapiens) (UniProt P23219). The data set is described as follows: Binding affinity to COX1 (unknown origin) at 25 uM relative to control.
Data set [12] addresses Mu-type opioid receptor (Homo sapiens) (UniProt P35372). Kind of data set: Binding affinity to mu opioid receptor (unknown origin) at 25 uM relative to control.
The target in data set [13] is Cannabinoid receptor 2 (Homo sapiens) (UniProt P34972). The data set is described as follows: Binding affinity to CB2 receptor (unknown origin) at 25 uM relative to control.
For data set [14], the system named is Rattus norvegicus. The data set is described as follows: Analgesic activity in rat spinal nerve ligation neuropathic pain model assessed as reversal of allodynia at 3 mg/kg, po measured at 8 hrs relative to control. It is filed as functional. A digest of the protocol: as §1
Data set [15] relates to Rattus norvegicus. The data set is described as follows: Analgesic activity in rat spinal nerve ligation neuropathic pain model assessed as reversal of allodynia at 3 mg/kg, po measured at 2 hrs relative to control. The data set is classed as functional. A digest of the protocol:
as §1

Data set [16] has as its target hERG (KCNH2) (Homo sapiens, UniProt Q12809). Kind of data set: Displacement of [35S]-MK0499 from human ERG expressed in HEK293 cell membranes at 10 uM after 2 hrs by liquid scintillation counting analysis relative to control. Conditions: membranes of HEK293 cells that express human ERG, probe [35S]-MK0499. A digest of the protocol: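 hERG binding assay measuring displacement of 35S-labelled MK-0499, a known hERG blocker.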

The target in data set [17] is T3, Sodium channel protein type 9 subunit alpha. Kind of data set: Inhibition of human NaV1.7 channel expressed in HEK293 cells by FRET assay. The data set is classed as cell-based. The procedure, abridged: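 HEK293 cells stably expressing human Nav1.7. Channel block was read in a functional membrane-potential assay based on FRET between two membrane-associated dyes; IC50 determined.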
Target sequence in this assay (Q15858 whole entry): as the sequence (Q15858 whole entry, looked up) above

Data set [18] shares this target. The data set is described as follows: Binding affinity to inactivated state of human NaV1.7 channel by whole-cell patch clamp assay. The procedure, abridged:
as §2
Target sequence in this assay (Q15858 whole entry, looked up): as the sequence (Q15858 whole entry, looked up) above

In data set [19] the test system is Rattus norvegicus. Kind of data set: Analgesic activity in rat spinal nerve ligation neuropathic pain model assessed as reversal of allodynia at 10 mg/kg, po measured at 2 hrs relative to control. It is filed as functional. A digest of the protocol: as §1
Data set [20] has as its system Rattus norvegicus. Kind of data set: Analgesic activity in rat spinal nerve ligation neuropathic pain model assessed as reversal of allodynia at 30 mg/kg, po measured at 4 hrs relative to control. The data set is classed as functional. A digest of the protocol:
as §1

Data set [21] relates to Rattus norvegicus. The data set is described as follows: Analgesic activity in rat spinal nerve ligation neuropathic pain model assessed as reversal of allodynia at 10 mg/kg, po measured at 24 hrs relative to control. It is filed as functional. A digest of the protocol:
as §1

Data set [22] concerns the target Sodium channel protein type 8 subunit alpha (Homo sapiens) (UniProt Q9UQD0). Kind of data set: Binding affinity to inactivated state of NaV1.6 channel (unknown origin) by whole-cell patch clamp assay. The procedure, abridged: as §2

T1 sequence (Q14524 whole entry): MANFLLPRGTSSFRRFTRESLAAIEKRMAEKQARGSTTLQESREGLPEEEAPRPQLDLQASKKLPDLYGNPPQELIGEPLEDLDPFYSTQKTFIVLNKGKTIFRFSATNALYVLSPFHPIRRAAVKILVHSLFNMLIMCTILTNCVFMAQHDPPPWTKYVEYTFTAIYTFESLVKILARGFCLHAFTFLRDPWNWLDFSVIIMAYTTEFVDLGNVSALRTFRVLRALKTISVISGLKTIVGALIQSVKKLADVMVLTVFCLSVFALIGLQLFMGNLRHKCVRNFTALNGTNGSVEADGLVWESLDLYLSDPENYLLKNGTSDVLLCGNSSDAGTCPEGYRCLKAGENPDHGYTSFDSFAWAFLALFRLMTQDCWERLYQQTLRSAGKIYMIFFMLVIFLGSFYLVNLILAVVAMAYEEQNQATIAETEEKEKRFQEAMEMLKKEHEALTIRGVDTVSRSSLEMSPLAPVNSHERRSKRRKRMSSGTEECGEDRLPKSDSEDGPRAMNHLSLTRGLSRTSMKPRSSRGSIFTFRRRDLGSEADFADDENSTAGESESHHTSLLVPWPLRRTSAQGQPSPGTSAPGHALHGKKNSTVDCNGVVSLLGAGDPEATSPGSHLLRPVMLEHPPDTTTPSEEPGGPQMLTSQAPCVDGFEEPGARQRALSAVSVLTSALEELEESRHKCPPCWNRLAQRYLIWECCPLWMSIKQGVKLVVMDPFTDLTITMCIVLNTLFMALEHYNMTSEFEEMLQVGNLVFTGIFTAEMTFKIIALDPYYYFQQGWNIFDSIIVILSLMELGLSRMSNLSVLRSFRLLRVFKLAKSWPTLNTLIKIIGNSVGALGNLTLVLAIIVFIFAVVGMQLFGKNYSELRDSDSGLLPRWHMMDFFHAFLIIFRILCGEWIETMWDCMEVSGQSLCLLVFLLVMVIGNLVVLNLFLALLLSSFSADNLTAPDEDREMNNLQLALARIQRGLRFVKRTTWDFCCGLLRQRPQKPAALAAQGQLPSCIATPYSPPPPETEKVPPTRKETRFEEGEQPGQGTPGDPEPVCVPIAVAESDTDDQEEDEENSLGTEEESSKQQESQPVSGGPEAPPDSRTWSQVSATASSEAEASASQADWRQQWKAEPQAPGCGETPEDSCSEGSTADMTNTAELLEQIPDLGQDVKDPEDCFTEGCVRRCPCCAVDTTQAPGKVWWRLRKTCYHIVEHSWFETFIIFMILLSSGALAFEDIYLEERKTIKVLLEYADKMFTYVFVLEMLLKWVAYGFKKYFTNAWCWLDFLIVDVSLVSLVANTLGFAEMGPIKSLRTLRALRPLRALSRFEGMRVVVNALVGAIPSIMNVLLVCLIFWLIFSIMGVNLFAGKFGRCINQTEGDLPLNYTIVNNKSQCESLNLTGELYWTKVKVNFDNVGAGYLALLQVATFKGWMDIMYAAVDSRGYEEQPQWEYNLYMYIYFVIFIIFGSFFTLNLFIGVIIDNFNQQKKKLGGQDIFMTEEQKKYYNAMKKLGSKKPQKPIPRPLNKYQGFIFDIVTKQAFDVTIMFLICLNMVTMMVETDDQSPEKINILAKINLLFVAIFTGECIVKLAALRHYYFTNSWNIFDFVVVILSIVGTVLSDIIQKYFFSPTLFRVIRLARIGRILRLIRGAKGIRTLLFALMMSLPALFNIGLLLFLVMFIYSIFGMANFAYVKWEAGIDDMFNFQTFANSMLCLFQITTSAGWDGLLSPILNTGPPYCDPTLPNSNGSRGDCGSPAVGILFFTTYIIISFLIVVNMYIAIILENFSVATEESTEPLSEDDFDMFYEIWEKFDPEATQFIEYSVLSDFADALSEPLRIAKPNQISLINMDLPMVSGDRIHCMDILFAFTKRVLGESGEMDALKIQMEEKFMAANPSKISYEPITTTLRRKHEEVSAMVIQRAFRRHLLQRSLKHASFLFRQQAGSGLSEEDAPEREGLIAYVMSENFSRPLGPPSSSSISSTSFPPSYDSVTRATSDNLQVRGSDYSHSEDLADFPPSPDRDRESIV
Mu-type opioid receptor (Homo sapiens), sequence (P35372 whole entry): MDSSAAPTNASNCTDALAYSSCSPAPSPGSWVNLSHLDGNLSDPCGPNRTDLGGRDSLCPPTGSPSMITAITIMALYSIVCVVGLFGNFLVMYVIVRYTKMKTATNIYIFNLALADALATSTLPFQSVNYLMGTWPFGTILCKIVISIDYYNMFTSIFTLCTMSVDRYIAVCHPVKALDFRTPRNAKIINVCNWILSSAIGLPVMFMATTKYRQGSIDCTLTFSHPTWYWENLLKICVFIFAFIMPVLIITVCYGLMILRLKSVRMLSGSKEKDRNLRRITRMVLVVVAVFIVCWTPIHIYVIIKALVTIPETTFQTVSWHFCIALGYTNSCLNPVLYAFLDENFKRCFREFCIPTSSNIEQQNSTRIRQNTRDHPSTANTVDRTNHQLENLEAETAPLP
Cannabinoid receptor 2 (Homo sapiens), sequence (P34972 whole entry): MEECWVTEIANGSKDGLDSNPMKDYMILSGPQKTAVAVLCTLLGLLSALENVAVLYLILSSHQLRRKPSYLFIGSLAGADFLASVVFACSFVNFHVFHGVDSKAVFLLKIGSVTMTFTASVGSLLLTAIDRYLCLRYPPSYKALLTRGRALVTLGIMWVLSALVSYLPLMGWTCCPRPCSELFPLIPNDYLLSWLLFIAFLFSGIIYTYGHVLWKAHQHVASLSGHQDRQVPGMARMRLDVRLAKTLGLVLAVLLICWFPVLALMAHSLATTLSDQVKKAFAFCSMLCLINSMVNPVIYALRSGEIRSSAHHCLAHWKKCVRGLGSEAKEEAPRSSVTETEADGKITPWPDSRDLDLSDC

Turning to `O=C(N[C@H](Cc1ccccc1F)C(=O)N[C@@H]1CCc2c(F)c(F)cc(F)c2N(C2CC2)C1=O)C1CC1C(F)(F)F` (some centres not stated), the Kd in [1] was above 10 µM; in data set [4] it was 2380 nM. In addition, the Activity in [2] was below 50%; in [3], 10%; in data set [8], “Dose-dependent effect”; in data set [10] it was below 50%; in data set [11], below 50%; in data set [12], below 50%. The Activity was below 50% in [13]; 7% in data set [14]; 15% in data set [15]; 43% in data set [19]; 55% in [20]; 4% in data set [21]. Moreover, the figures for the K in data set [5], in [18] and in data set [22] were 3.02 µM, 0.44 µM and 3.88 µM, respectively. In addition, the inhibition in data set [6] turned out to be 48%. The compound further came in with an AUC/dose in data set [7] of 0.72 µM·h/mg/kg. Further, in data set [9], the clearance was found to be 43 mL/min/kg. In addition, the inhibition at 2 h, 10 µM in data set [16] came to 26%. This compound also returned an IC50 in data set [17] of 117 nM.
